From ChEMBL document CHEMBL4359878, “Discovery of 4-piperazinyl-2-aminopyrimidine derivatives as dual inhibitors of JAK2 and FLT3” (Eur J Med Chem, 2019)

Key:
[1] = molecular target: T1, Tyrosine-protein kinase JAK2 (Homo sapiens, UniProt O60674); test: Inhibition of N-terminal His-tagged human JAK2 catalytic domain (826 to 1132 resiudes) expressed in baculovirus expression system at 100 nM using FAM-labeled peptide as substrate preincubated for 10 mins followed by substrate addition measured after 1 hr in presence of ATP by mobility shift assay relative to control
Method in brief: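 Single-concentration (100 nM) percent inhibition in the mobility-shift JAK2 assay. Enzyme was preincubated with compound for 10 min at room temperature in HEPES pH 7.5/Brij-35 buffer. FAM-peptide and ATP were then added and the reaction run for 1 h at 28 °C before EDTA stop. Inhibition = (max−conversion)/(max−min)×100. Each compound was tested at least twice and the values averaged.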

[2] = system: MV4-11; test: Antiproliferative activity against human MV4-11 cells assessed as growth inhibition after 72 hrs by CCK-8 assay; assay type: functional; details: MV4-11, 72 h
Method in brief: (§1)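 CCK-8 viability readout. Cells were cultured in RPMI 1640 with 10% FBS and 1% penicillin/streptomycin and seeded at 3000 (HEL), 5000 (MV4-11) or 3000 (HL60) cells/well. Increasing compound concentrations were applied for 72 h, then CCK-8 was added for a further 3 h and absorbance read at 450 nm. Inhibition = (1−A_sample/A_control)×100, normalized to DMSO controls. Value is the mean of three independent measurements, obtained by curve fitting.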

[3] = system: HL-60; test: Antiproliferative activity against human HL60 cells assessed as growth inhibition after 72 hrs by CCK-8 assay; assay type: functional; details: HL-60, 72 h; method in brief: as §1
[4] = system: HEL; test: Induction of cell cycle arrest in human HEL cells assessed as accumulation at S phase at 0.33 uM after 72 hrs by propidium iodide-staining based flow cytometry (reference value: 41.47%); assay type: functional
Method in brief: (§2)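 Subconfluent HEL cells were treated for 72 h at 0.33, 1.0, 3.0 or 9.0 μM, with untreated cells as control. Cultures were pulsed with 10 μM BrdU for 30 min at 37 °C before harvest, then PBS-washed, fixed in 70% ethanol and denatured in 2 M HCl. After neutralization, cells were stained with fluorescein anti-BrdU antibody and propidium iodide. DNA content was measured by flow cytometry with 488 nm excitation.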

[5] = system: HEL; test: Induction of cell cycle arrest in human HEL cells assessed as accumulation at G2 phase at 0.33 uM after 72 hrs by propidium iodide-staining based flow cytometry (reference value: 15.10%); assay type: functional; method in brief: as §2
[6] = system: HEL; test: Induction of cell cycle arrest in human HEL cells assessed as accumulation at S phase at 1 uM after 72 hrs by propidium iodide-staining based flow cytometry (reference value: 41.47%); assay type: functional; method in brief: as §2
[7] = system: HEL; test: Induction of cell cycle arrest in human HEL cells assessed as accumulation at S phase at 3 uM after 72 hrs by propidium iodide-staining based flow cytometry (reference value: 41.47%); assay type: functional; method in brief: as §2
[8] = system: HEL; test: Induction of cell cycle arrest in human HEL cells assessed as accumulation at G1 phase at 9 uM after 72 hrs by propidium iodide-staining based flow cytometry (reference value: 43.12%); assay type: functional; method in brief: as §2
[9] = system: HEL; test: Induction of apoptosis in human HEL cells assessed as viable cells at 0.33 uM after 72 hrs by FITC-annexin V/propidium iodide-double staining based flow cytometry (reference value: 93.77%); assay type: functional; details: read-out: Activity
[10] = system: HEL; test: Induction of apoptosis in human HEL cells assessed as early apoptotic cells at 0.33 uM after 72 hrs by FITC-annexin V/propidium iodide-double staining based flow cytometry (reference value: 2.23%); assay type: functional
[11] = system: HEL; test: Induction of apoptosis in human HEL cells assessed as early apoptotic cells at 1 uM after 72 hrs by FITC-annexin V/propidium iodide-double staining based flow cytometry (reference value: 2.23%); assay type: functional
[12] = system: HEL; test: Induction of apoptosis in human HEL cells assessed as late apoptotic cells at 1 uM after 72 hrs by FITC-annexin V/propidium iodide-double staining based flow cytometry (reference value: 1.63%); assay type: functional
[13] = system: HEL; test: Induction of apoptosis in human HEL cells assessed as necrotic cells at 3 uM after 72 hrs by FITC-annexin V/propidium iodide-double staining based flow cytometry (reference value: 2.40%); assay type: functional
[14] = system: HEL; test: Induction of apoptosis in human HEL cells assessed as late apoptotic cells at 9 uM after 72 hrs by FITC-annexin V/propidium iodide-double staining based flow cytometry (reference value: 1.63%); assay type: functional
[15] = molecular target: T1, Tyrosine-protein kinase JAK2; test: Inhibition of N-terminal His-tagged human JAK2 catalytic domain (826 to 1132 resiudes) expressed in baculovirus expression system using FAM-labeled peptide as substrate preincubated for 10 mins followed by substrate addition measured after 1 hr in presence of ATP by mobility shift assay
Method in brief: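 Caliper mobility-shift assay with recombinant kinase in 50 mM HEPES pH 7.5, 0.0015% Brij-35. Compound was diluted from DMSO and preincubated with enzyme for 10 min at room temperature. FAM-labeled peptide plus ATP was then added and the reaction run for 1 h at 28 °C. It was stopped with an EDTA (50 mM) buffer. Conversion gave percent inhibition relative to max/min controls, and IC50 came from a four-parameter Hill fit. Duplicate wells were used.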

T1 sequence (O60674 whole entry, the tested form may be a part): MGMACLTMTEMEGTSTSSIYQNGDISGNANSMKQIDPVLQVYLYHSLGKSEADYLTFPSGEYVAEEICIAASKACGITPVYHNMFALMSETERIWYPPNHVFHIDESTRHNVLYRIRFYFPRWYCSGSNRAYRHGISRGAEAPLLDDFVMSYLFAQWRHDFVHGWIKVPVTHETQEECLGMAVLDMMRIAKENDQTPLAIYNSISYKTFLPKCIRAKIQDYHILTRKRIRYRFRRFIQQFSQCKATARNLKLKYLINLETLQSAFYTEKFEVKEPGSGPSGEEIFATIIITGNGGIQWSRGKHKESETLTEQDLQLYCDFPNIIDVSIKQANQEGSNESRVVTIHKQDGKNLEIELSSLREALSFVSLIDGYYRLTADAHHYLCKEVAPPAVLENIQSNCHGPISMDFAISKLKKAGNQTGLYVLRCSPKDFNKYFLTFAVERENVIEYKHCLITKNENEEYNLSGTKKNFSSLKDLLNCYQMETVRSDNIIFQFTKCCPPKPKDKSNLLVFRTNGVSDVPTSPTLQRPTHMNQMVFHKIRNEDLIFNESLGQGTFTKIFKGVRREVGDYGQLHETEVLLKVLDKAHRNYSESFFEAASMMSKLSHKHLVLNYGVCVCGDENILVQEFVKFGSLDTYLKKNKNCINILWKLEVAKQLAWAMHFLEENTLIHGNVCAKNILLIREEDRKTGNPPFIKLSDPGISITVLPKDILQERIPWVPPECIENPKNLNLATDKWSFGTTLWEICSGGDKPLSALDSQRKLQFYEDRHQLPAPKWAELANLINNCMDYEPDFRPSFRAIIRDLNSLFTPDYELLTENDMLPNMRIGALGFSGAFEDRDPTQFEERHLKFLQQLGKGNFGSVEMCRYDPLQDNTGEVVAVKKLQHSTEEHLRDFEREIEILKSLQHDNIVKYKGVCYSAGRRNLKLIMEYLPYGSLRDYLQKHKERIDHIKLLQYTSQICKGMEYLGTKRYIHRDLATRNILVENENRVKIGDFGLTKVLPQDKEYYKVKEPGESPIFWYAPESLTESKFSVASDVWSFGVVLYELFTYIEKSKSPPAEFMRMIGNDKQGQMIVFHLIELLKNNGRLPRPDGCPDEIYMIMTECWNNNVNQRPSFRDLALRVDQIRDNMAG

Compound `CC(=O)c1ccc(NC(=O)N2CCN(c3ccnc(Nc4ccc(N5CCOCC5)cc4)n3)CC2)cc1` has an inhibition [1] of 86.7%, a GI50 [2] of 11 µM and a GI50 [3] of 16.5 µM. For the same compound, the Activity [4] was 38.62%, the Activity [5] was 7.31% and the Activity [6] was 31.59%. The Activity [7] was 22.24%, the Activity [8] was 78.05% and the viability at 0.33 µM [9] was 88.3%. It also gave an Activity [10] of 4.07%, an Activity [11] of 16.97% and an Activity [12] of 22.4%. It also gave an Activity [13] of 7%, an Activity [14] of 30.4% and an IC50 [15] of 0.027 µM.
